# Source: PubChem (The Scripps Research Institute Molecular Screening Center)
# M5 antag = antagonists of human muscarinic M5 receptor (CHRM5) | inhibition, % at 3 µM | 360,000 compounds, 0.59% hits | CHO-hM5 cells, Fluo-8 calcium fluorescence, ACh EC80;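 active = inhibition above a per-plate cutoff, the mean of that plate's test compounds plus 3 SD, cut at about 27% in these data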;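 also: 0% = acetylcholine EC80 with DMSO and 100% = DMSO without agonist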
# M1 ag = agonists of human M1 muscarinic receptor; P11229; CHO-K1 hM1, Fluo-8 calcium fluorescence, agonist mode; 0% DMSO, 100% acetylcholine EC100; activation, % at 3 µM; 360,000 compounds, 0.33% hits; AID 588814;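 active = activation above the run's mean compound activation plus 3 SD, cut at about 16% in these data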;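 also: peak over basal fluorescence ratio within a 140 s kinetic read after compound addition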
# Target sequence (P11229 whole entry, looked up): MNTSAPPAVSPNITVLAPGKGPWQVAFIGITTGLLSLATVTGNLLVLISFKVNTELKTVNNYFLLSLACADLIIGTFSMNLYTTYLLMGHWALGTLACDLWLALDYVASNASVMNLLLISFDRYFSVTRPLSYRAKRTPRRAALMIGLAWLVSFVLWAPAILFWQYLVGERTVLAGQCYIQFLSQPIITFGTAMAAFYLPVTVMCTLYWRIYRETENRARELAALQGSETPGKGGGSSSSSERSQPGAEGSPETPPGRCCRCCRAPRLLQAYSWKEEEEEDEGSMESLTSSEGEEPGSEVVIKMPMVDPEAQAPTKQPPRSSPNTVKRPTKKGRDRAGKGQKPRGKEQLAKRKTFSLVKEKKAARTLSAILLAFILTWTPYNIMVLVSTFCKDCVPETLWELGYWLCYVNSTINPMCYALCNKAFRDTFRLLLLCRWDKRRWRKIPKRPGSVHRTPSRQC
# M1 PAM = positive allosteric modulators of human M1 muscarinic receptor; P11229; CHO-K1 hM1, Fluo-8 calcium fluorescence, ACh EC20; 0% = ACh EC20, 100% = maximal ACh; activation, % at 3 µM; 360,000 compounds, 0.088% hits; AID 588819; in the data active = activation above about 19%, passing the limit was not always enough
# M1 antag = human CHRM1 antagonism | CHO-K1 hM1, Fluo-8 calcium fluorescence, ACh EC80 antagonist | inhibition, % at 3 µM | 360,000 compounds, 1.3% hits | AID 588852;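 active = percent inhibition above its own plate's cutoff, namely the mean of that plate's compound wells plus 3 SD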;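 also: peak over basal fluorescence ratio during 140 s after agonist addition; 0% = ACh EC80 plus DMSO and 100% = DMSO alone without agonist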
# CHRM5 PAM = CHRM5 positive allosteric modulation; 360,000 compounds, 0.3% hits; CHO-K1 hM5, Fluo-8 calcium, ACh EC20 PAM; 0% = ACh EC20, 100% = ACh EC100; activation, % at 3 µM;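 active = activation above the run cutoff, the mean activation of all test compounds plus 3 SD, cut at about 18% in these data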
#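 Test system: CHO-K1 hM5 cells / Doses: single-point, 3 µM nominal / Times: Post-acetylcholine fluorescence recording 140 s / Technique: Fluo-8 calcium fluorescence / Measure: Max/basal fluorescence ratio as % of EC20–EC100 ACh window / Benchmarks: low control EC20 acetylcholine (0%), high control EC100 acetylcholine (100%) / Replicates: one well per compound, no replicates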
# CHRM5 agonist = agonists of human muscarinic M5 receptor (CHRM5); CHO-K1 hM5 cells, Fluo-8 calcium fluorescence; 0% DMSO wells, 100% maximal acetylcholine response; activation, % at 3 µM; 360,000 compounds, 0.19% hits; P08912;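 active = activation above the run's mean over test compounds plus 3 SD, cut at about 23% in these data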;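 also: signal is peak over basal fluorescence ratio across the kinetic read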
# The depositor's hits bear a star; . = no result shown. Only some compounds are listed: those with a hit (about 2.1% of all), similar ones and a draw of the others.
SMILES,M5 antag,M1 ag,M1 PAM,M1 antag,CHRM5 PAM,CHRM5 agonist
CNCCOc1ccccc1-c1ccccc1,5,-6,-4,4,-8,-14
Cc1ccc(C(CNC(=O)c2ccc(Br)o2)N2CCN(C)CC2)cc1 (configuration not stated),14,-6,0,-1,1,-6
Cc1oc(C(C)(C)C)cc1C(=O)NCc1ccc2c(c1)OCO2,9,-2,2,-7,0,1
O=c1c2cc(NC(=S)NCCN3CCCCCC3)ccc2nc2n1CCCCC2,2,-9,-15,13,1,-6
Cc1cc(C)cc(OCC(=O)N/N=C/c2ccc([N+](=O)[O-])o2)c1,6,-5,6,2,6,-5
Cc1cc2nc3n(c2cc1C)CCCN3,9,-11,-23,34*,-27,-23
CCOc1ccc(CN2CCN(Cc3cccc4nonc34)CC2CCO)cc1 (configuration not stated),-15,-10,1,-3,2,-3
COc1cc(OC)cc(C(=O)NNC(=O)C2CSC3(C)CCC(=O)N23)c1 (configuration not stated),-7,-2,-5,13,4,5
Cc1ccc(C)c(N2N=C(C(=O)O)CCC2=O)c1,-2,-2,4,-4,9,4
Cc1cccc(OCc2n(CC(=O)OC3CC(C)CCC3C(C)C)c3ccccc3[n+]2C)c1 (configuration not stated),40*,-7,-31,38*,-20,-9
COc1ccc(N/C(C)=C/C(=O)c2ccccc2)cc1,-2,0,3,-6,2,2
c1ccc(Nc2ncnc3sc4c(c23)CCC4)cc1,-15,-9,-1,-1,5,0
Cn1cccc1C(=O)NCC(c1ccc(F)cc1)N1CCOCC1 (configuration not stated),-16,1,26*,-25,9,-2
CCNS(=O)(=O)c1ccc(CCC(=O)Nc2ccc3c(c2)OCCO3)cc1,0,-3,7,-11,-2,0
O=C(NCCCN1CCN(Cc2ccccc2)CC1)C1CCN(c2nnc(-n3cccc3)s2)CC1,-5,-4,-21,44*,-5,-4
O=C(NCc1ccccc1)c1cc(C2CCCCN2C(=O)c2ccc(Cl)cc2)on1 (configuration not stated),-1,-6,-1,-13,1,-2
CC12CC3CC(C1)CC(C(=O)NNC(=O)c1ccncc1)(C3)C2,25,-8,-30,63*,-36,-13
Nc1c(C(=O)CSc2nnc(Nc3ccc(F)cc3)s2)c(=O)[nH]c(=O)n1C1CC1,2,-1,-11,23,-9,-2
COc1ccc(-c2n[nH]c(C)c2-c2ccc(Cl)cc2)c(O)c1,3,-2,5,-10,8,-4
CN(C)Cc1cc(C(C)(C)c2ccccc2)ccc1O,29*,-5,-27,43*,-38,-11
CCOC(=O)C1(CCOc2ccccc2)CCN(Cc2ccc(O)cc2)CC1,28*,-6,-9,5,-34,-20
Cc1c(NC(=O)Nc2ccc(Cl)c(Cl)c2)c(=O)n(-c2ccccc2)n1C,30*,-3,-2,40*,-15,0
Cc1ccccc1-n1nnnc1SC(C)C(=O)Nc1ccc(N2CCN(C)CC2)cc1 (configuration not stated),12,-5,-21,51*,-17,-9
CCc1sc(C(=O)Nc2ncccc2C)cc1C,9,-2,10,-10,0,0
CCCC(C(=O)Nc1ccc(S(=O)(=O)N2CCOCC2)cc1)c1ccccc1 (configuration not stated),5,20*,1,7,-6,23*
SMILES,M5 antag,M1 ag,M1 PAM,M1 antag,CHRM5 PAM,CHRM5 agonist
O=C(CSc1ccccc1C(=O)O)c1ccccc1,0,0,-4,13,-1,-4
Cc1ccc(N2C(=O)C(Cl)=C(Nc3c(C)n(C)n(-c4ccccc4)c3=O)C2=O)cc1,-4,-6,0,1,5,0
CN(C)c1ccc(-c2csc(C(O)c3cccc(Cl)c3)n2)cc1 (configuration not stated),19,19*,-24,42*,-21,7
Cc1ccc(Nc2nc(N)nc(N)c2N=O)cc1Cl,6,.,.,.,-4,45*
CC1CCCN(CCCNC(=O)c2ccc3c(c2)N(Cc2ccc(F)cc2)C(=O)c2ccccc2S3=O)C1 (configuration not stated),5,-6,-23,42*,-6,-9
Cn1c(=O)c2c(nc(SCCN3CCCCC3)n2Cc2ccccc2)n(C)c1=O,5,-6,-17,39*,-7,-7
CC(C)CCN(C(=S)Nc1cccc(F)c1)C1CCN(C(C)C)CC1,3,-6,6,-2,-1,-2
COc1ccc(C(=O)NC(=S)NNC(=O)c2ccccc2C)cc1,28*,85*,-22,19,-27,59*
CN1CCC(N(C)CC(=O)Nc2ccc3c(c2)OC(F)(F)O3)CC1,-4,-7,-23,72*,6,-16
O=C(COC(=O)c1c2c(nc3ccccc13)CCN(Cc1ccccc1)C2)Nc1c(F)cccc1F,15,-2,-13,36*,-18,3
O=C(NCCc1ccccn1)c1c(-c2ccsc2)sc2ccccc12,-2,2,4,-14,-9,3
O=C(/C=C/c1cccs1)Nc1nccs1,-3,-3,11,-13,0,2
CCOC(=O)c1ccc(NC(=S)N2CCC(C(N)=O)CC2)cc1,0,-10,-10,8,-2,-8
Cc1ccc(C(=O)NCCCN2CCOCC2)cc1S(=O)(=O)N1CCCCC1,5,-8,3,-4,1,0
O=C(Nc1nc2ccc(F)cc2s1)C1CCN(S(=O)(=O)c2cc([N+](=O)[O-])ccc2Cl)CC1,44*,-9,-22,32*,-18,-2
CCC1(c2ccc(F)cc2)NC(=O)N(CC(=O)N2c3ccccc3CC2C)C1=O (configuration not stated),0,27*,-1,6,1,29*
N#Cc1ccccc1N=C1CCCN1Cc1ccccc1,6,-6,-2,3,-7,-10
CCOC(=O)C1CCCN(Cc2nc(N)nc(Nc3ccc(Cl)cc3)n2)C1 (configuration not stated),-2,37*,3,-33,-9,10
CCN1CCN(CNC(=O)c2cnccn2)CC1,5,-2,8,-10,21*,-2
O=C(O)COc1c(-c2ccccc2)oc2ccccc2c1=O,-8,-3,8,-7,5,0
O=C(NCCCN1CCCC1)c1ccc2c(c1)N(Cc1ccc(F)cc1)C(=O)c1ccccc1S2=O (configuration not stated),8,-5,-15,26,-2,-9
COc1ccc(CN(C(=S)Nc2ccccc2)C2CC(=O)N(c3ccc(Cl)cc3)C2=O)cc1 (configuration not stated),2,-1,7,-35,3,-1
